Test results published in article PMC2910240 (Neuroscience letters, 2010).
Read-outs that look alike come from different tables or passages of the source.

What was measured:
[1] = molecular target: human cloned 5-HT7 receptor; settings: cited from earlier work
[2] = molecular target: human cloned 5-HT1A; settings: cited from earlier work
[3] = molecular target: T1, h5-HT1A (Homo sapiens, UniProt P08908); test: Competition radioligand binding
T1 sequence (P08908 1-422): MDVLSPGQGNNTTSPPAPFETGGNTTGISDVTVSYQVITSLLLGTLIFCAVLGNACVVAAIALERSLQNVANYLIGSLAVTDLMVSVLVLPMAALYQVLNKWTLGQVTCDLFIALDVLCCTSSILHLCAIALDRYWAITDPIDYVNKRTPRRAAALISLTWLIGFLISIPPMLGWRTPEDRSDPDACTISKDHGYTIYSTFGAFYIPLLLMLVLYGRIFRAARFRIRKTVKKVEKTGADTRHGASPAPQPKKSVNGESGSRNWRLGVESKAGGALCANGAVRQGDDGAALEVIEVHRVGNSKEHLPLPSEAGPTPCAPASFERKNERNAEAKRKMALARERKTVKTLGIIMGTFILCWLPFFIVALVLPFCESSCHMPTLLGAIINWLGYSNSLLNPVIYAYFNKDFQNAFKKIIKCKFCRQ

[4] = molecular target: h5-HT1B (Homo sapiens, UniProt P28222); test: Competition radioligand binding; settings: 0.29 nM [3H]GR125743; mean ± S.E.M.
[5] = molecular target: h5-HT1D (Homo sapiens, UniProt P28221); test: Competition radioligand binding; settings: 1.4 nM [3H]5-CT; mean ± S.E.M.
[6] = molecular target: h5-ht1E (Homo sapiens, UniProt P28566); test: Competition radioligand binding; settings: for Ki: 3 nM [3H]5-HT
[7] = molecular target: h5-HT2A (Homo sapiens, UniProt P28223); format: binding; settings: 0.5 nM [3H]ketanserin; mean ± S.E.M.
[8] = molecular target: h5-HT2B (Homo sapiens, UniProt P41595); test: Competition radioligand binding; settings: 1.0 nM [3H]LSD; mean ± S.E.M.
[9] = molecular target: T2, r5-HT2C (Rattus norvegicus, UniProt P08909); test: Competition radioligand binding; settings: 0.5 nM [3H]mesulergine; mean ± S.E.M.
T2 sequence (P08909 33-460): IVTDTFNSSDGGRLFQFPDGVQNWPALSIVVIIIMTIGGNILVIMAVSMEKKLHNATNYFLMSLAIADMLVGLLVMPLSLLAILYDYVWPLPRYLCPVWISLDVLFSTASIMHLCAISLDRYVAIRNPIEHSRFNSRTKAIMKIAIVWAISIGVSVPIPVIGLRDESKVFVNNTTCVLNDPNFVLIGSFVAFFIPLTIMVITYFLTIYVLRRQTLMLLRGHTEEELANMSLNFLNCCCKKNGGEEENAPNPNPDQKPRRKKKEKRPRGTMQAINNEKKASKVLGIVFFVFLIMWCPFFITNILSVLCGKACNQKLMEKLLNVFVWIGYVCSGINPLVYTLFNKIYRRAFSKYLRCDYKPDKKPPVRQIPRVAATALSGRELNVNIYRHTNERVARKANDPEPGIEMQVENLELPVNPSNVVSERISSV

[10] = molecular target: T3, h5-HT3 (Homo sapiens, UniProt P46098); test: Competition radioligand binding; settings: for Ki: 0.29 nM [3H]LY278584, mean ± S.E.M.
T3 sequence (P46098 24-478): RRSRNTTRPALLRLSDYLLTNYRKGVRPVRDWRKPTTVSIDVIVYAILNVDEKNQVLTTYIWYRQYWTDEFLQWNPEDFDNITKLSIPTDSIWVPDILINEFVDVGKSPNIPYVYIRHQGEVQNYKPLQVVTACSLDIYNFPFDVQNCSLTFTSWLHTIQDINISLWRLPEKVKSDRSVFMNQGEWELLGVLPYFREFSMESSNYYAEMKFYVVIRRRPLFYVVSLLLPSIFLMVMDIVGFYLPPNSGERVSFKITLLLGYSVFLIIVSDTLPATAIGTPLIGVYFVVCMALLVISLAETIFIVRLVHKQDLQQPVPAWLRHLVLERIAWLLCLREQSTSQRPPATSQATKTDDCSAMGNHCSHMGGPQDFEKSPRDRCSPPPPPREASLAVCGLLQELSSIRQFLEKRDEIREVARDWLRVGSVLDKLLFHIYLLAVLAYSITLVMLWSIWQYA

[11] = molecular target: h5-ht5A (Homo sapiens, UniProt P47898); test: Competition radioligand binding; settings: for Ki: 0.99 nM [3H]LSD, mean ± S.E.M.
[12] = molecular target: h5-HT6 (Homo sapiens, UniProt P50406); test: Competition radioligand binding; settings: 0.97 nM [3H]LSD; mean ± S.E.M.
[13] = molecular target: hSERT (Homo sapiens, UniProt P31645); test: Competition radioligand binding; settings: 0.79 nM [3H]citalopram; mean ± S.E.M.
[14] = tested on: 5-HT7^+/+ mice; test: Body temperature regulation in 5-HT7+/+ mice; format: in vivo, mouse
[15] = tested on: 5-HT7^−/− mice; test: Body temperature regulation in 5-HT7-/- mice; format: in vivo, mouse
[16] = Disposition: plasma and brain concentrations in mice; format: in vivo, mouse; settings: for Plasma concentration: 30 min
Summary of the method: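 Male 5-HT7−/− and 5-HT7+/+ sibling mice, 10–12 weeks old, got test compound i.p. (10 or 30 mg·kg−1). It was dissolved in ethanol at 10× and diluted in saline just before injection. At 30 min mice were killed by isoflurane overdose; […] and brain were stored at −80 °C. Parent and metabolite were measured in plasma and water brain homogenate (1 g·10 mL−1) by RP-HPLC-UV at 230 nm with internal standard. LLOQ 50 ng·mL−1 or g−1. Ratios on molar basis; 5 mice/group.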

[17] = tested on: mice; test: Observation of visible adverse effects in mice; format: in vivo, mouse; settings: i.p. doses of the body temperature study
[18] = molecular target: rat cloned 5-HT7 receptors; settings: cited from earlier work
[19] = molecular target: 5-HT7 receptor; settings: cited from earlier work
[20] = molecular target: h5-HT7 (Homo sapiens, UniProt P34969); test: Competition radioligand binding
[21] = cited from earlier work
[22] = 0.5 nM [3H]8-OH-DPAT, mean ± S.E.M.
[23] = 3, 10, and 30 mg/kg i.p., wild-type mice

Chain of h5-HT7 (P34969 whole entry): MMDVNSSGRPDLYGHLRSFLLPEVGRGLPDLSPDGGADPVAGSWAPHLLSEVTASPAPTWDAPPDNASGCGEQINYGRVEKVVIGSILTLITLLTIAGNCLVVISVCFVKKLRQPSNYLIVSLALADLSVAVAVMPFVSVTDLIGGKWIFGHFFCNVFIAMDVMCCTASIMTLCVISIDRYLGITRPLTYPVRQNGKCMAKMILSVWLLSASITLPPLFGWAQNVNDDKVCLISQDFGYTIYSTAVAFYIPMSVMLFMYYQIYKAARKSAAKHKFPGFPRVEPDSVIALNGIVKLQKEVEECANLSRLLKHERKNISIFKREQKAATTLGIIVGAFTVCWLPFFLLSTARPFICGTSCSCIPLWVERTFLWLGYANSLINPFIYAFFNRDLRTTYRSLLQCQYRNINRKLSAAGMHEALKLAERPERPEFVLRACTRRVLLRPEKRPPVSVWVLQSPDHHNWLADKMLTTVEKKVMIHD
Chain of h5-HT6 (P50406 whole entry): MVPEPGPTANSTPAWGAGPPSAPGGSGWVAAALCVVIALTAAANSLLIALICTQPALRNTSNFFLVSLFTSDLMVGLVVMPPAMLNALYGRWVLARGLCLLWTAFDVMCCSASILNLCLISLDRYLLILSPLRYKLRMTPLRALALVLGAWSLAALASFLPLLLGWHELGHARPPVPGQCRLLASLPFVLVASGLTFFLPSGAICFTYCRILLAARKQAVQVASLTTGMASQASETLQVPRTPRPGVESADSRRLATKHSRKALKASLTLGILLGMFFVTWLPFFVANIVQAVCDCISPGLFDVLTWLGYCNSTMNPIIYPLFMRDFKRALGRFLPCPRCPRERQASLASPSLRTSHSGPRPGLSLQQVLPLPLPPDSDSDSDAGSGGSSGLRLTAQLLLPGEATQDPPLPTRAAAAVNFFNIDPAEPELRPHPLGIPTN
Chain of hSERT (P31645 whole entry): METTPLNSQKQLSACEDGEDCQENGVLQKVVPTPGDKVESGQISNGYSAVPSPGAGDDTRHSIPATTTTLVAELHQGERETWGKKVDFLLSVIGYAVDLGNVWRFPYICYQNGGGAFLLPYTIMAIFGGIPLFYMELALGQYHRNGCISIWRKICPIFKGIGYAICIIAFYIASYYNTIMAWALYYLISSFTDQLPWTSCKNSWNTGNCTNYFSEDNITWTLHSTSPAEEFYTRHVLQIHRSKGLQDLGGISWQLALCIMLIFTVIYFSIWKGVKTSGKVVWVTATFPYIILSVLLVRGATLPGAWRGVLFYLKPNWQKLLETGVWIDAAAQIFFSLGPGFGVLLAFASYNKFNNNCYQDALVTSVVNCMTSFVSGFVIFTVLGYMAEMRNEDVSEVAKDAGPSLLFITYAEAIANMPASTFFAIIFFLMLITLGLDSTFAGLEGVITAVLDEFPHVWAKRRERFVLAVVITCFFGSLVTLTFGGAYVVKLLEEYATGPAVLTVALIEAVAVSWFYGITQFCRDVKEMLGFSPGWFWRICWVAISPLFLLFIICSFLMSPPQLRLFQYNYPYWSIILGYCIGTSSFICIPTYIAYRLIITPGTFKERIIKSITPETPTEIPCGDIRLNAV
Chain of h5-ht1E (P28566 whole entry): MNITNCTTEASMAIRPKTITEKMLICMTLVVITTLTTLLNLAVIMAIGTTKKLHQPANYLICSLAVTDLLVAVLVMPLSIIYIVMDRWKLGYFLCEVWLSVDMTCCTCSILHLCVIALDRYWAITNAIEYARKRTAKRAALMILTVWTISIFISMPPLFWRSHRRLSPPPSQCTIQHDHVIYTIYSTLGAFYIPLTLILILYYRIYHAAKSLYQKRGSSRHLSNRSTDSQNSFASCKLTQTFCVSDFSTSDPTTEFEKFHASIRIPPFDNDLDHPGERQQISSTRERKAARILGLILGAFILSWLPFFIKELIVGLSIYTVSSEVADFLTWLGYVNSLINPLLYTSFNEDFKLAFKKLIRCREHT
Chain of h5-HT2B (P41595 whole entry): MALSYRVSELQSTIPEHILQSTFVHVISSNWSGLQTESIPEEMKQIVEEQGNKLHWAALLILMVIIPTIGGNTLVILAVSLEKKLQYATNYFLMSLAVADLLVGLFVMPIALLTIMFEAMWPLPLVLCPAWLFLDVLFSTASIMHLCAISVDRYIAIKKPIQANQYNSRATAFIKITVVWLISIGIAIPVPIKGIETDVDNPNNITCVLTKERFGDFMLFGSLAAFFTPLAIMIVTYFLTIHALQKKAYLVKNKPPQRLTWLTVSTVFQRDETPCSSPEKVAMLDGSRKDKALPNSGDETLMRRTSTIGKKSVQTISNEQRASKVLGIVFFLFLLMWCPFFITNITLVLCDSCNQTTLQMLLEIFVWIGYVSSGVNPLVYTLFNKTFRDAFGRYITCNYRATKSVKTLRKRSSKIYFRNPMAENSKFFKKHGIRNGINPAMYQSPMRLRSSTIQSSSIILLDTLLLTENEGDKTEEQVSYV
Chain of h5-ht5A (P47898 whole entry): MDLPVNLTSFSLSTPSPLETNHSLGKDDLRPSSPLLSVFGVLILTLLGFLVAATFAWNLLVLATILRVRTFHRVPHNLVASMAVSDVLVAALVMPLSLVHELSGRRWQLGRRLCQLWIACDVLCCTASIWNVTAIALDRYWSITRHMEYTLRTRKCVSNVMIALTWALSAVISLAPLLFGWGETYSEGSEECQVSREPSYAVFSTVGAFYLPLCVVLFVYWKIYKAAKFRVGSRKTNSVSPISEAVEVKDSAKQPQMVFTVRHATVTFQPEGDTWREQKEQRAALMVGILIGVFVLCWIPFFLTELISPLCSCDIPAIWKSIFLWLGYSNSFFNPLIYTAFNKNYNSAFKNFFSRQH
Chain of h5-HT1D (P28221 whole entry): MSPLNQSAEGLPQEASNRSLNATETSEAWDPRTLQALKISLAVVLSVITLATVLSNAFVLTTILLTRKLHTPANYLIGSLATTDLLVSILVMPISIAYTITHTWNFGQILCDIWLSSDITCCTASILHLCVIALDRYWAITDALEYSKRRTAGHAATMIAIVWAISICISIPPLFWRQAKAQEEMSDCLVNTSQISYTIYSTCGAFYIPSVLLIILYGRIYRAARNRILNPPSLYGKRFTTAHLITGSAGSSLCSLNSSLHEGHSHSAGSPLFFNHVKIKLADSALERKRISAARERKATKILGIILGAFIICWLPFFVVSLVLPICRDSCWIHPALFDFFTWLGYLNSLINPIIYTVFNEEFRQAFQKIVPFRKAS
Chain of h5-HT1B (P28222 whole entry): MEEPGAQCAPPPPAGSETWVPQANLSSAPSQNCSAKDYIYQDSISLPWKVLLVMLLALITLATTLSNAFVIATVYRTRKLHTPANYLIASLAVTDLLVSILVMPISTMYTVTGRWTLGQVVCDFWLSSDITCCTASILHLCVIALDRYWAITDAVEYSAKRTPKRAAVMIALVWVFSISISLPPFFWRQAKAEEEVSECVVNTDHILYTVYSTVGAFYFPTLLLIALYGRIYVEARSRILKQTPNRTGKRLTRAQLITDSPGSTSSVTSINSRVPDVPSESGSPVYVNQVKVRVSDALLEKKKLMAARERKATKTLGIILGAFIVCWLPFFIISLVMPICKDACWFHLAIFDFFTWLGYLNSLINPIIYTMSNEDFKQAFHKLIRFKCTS
Chain of h5-HT2A (P28223 whole entry): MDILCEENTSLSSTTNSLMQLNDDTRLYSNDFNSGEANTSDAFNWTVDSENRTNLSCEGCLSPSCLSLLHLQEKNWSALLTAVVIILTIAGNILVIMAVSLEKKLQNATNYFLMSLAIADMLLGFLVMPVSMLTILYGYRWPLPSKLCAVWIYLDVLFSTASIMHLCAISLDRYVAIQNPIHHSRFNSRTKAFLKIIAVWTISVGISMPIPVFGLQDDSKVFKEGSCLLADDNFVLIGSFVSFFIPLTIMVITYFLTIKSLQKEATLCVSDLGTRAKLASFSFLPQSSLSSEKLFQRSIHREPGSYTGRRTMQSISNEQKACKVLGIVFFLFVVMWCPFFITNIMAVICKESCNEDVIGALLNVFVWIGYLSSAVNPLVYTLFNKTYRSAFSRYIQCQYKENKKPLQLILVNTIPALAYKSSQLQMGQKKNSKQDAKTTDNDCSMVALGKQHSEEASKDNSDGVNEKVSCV

## CCCN(CCC)C1CCc2cccc(O)c2C1 (centres unmarked) [8-OH-DPAT, 8-hydroxy-N,N-dipropylaminotetraline]
[1]
  Ki: 467 nM
[2]
  Ki: 3.8 nM

## N#Cc1ccc(CNC(=O)CCCCCN2CCN(c3ccccc3-c3ccccc3)CC2)cc1 [LP-211, N-(4-cyanophenylmethyl)-4-(2-diphenyl)-1-piperazinehexanamide]
[3]; [22]
  Ki: 379 ± 118 nM
[4]
  Ki: […]
[5]
  Ki: 394 ± 74 nM
[6]
  binding at 5-HT1E receptors: did not significantly bind
[7]
  Ki: […]
[8]
  Ki: 67 ± 10 nM
[9]
  Ki: […]
[10]
  binding at 5-HT3 receptors: did not significantly bind
[11]
  Ki: […]
[12]
  Ki: 1570 ± 193 nM
[13]
  Ki: 812 ± 156 nM
[14]; 3 mg/kg i.p., 5-HT7+/+ mice
  effect on body temperature: did not alter body temperature
[14]; 10 mg/kg i.p., 5-HT7+/+ mice
  effect on body temperature: had a peak effect
[14]; 30 mg/kg i.p., 5-HT7+/+ mice, peak change and overall change
  effect on body temperature: significant effect
[14]; [23]
  effect on body temperature: dose-dependently reduced body temperature
[15]; 3 mg/kg i.p.
  effect on body temperature: did not alter body temperature
[15]; 10 mg/kg i.p.
  effect on body temperature: […]
[15]; 30 mg/kg i.p.
  effect on body temperature: significant, but less pronounced, effect on peak change
[16]; LP-211 10 mg/kg i.p., 5-HT7+/+ mice
  Plasma concentration: […]
[16]; LP-211 10 mg/kg i.p., 5-HT7-/- mice
  Plasma concentration: […]
[16]; LP-211 30 mg/kg i.p., 5-HT7+/+ mice
  Plasma concentration: […]
[16]; LP-211 30 mg/kg i.p., 5-HT7-/- mice
  Plasma concentration: […]
[17]
  visible adverse effects apart from the hypothermia: did not induce any visible adverse effects
[18]
  Ki: 0.58 nM
[19]; isolated guinea pig ileum
  EC50: […]
  maximal activity compared to 5-CT: […]

## CC[C@@H](CO)NC(=O)[C@@H]1C=C2c3cccc4c3c(cn4C)C[C@H]2N(C)C1 [Methysergide, reference compound]
[3]
  Ki: 38 nM

## c1ccc(-c2ccccc2N2CCNCC2)cc1 [RA-7, 1-(2-diphenyl)piperazine]
[20]; 1.1 nM [3H]LSD, mean ± S.E.M.
  Ki: 1.4 ± 0.2 nM
[20]; RA-7 vs LP-211
  Ki at human 5-HT7 lower than the corresponding value for the parent compound: approximately 10 fold
[20]; from Ki values
  selectivity for 5-HT7 over a range of 5-HT receptor subtypes and SERT: > 54 fold
[3]; [22]
  Ki: 99 ± 22 nM
[3]; from Ki values
  selectivity for 5-HT7 over 5-HT1A: 71 fold
[4]
  Ki: 1020 ± 121 nM
[5]
  Ki: 302 ± 39 nM
[6]
  Ki: > 10 µM
[7]
  Ki: 1190 ± 288 nM
[8]
  Ki: 178 ± 19 nM
[9]
  Ki: 171 ± 14 nM
[10]
  Ki: 228 ± 34 nM
[11]
  Ki: 76 ± 14 nM
[11]; from Ki values
  selectivity for 5-HT7 over 5-HT5A: 54 fold
[12]
  Ki: 596 ± 70 nM
[13]
  Ki: 439 ± 41 nM
[14]; 3 mg/kg i.p., genotype not given
  effect on body temperature: slight but significant hyperthermic effect
[14]; 10 mg/kg i.p., 5-HT7+/+ mice
  effect on body temperature: induced hypothermia to small degree that reached significance for overall change
[16]; 30 min after the lowest dose of LP-211, 5-HT7-/- and 5-HT7+/+ mice
  metabolite in plasma and brain: undetectable
[17]
  visible adverse effects apart from the hypothermia: did not induce any visible adverse effects
[21]
  mean metabolite-to-parent compound ratio in mouse brain, molar basis: about 2

## CC1CCN(CC[C@H]2CCCN2S(=O)(=O)c2cccc(O)c2)CC1 [SB-269970, (2R)-1-[(3-hydroxyphenyl)sulfonyl]-2-[2-(4-methyl-1-piperidinyl)ethyl]pyrrolidine, reference compound]
[14]; 10 mg/kg i.p., genotype not given
  effect of the antagonist itself on body temperature: no effect on body temperature
[14]; antagonist 10 mg/kg i.p., 30 min prior to LP-211
  antagonism of the effect of LP-211 (30 mg/kg) on body temperature: blocked the effect of LP-211
[19]
  reversal of the LP-211 effect in guinea pig ileum: reversed
